Key:
Format in all cases: functional
Rattus norvegicus [1] = test: Analgesic activity in albino rat assessed as latency in reaction time required for thermal stimulus-induced tail flicking at 10 mg/kg, po after 60 mins
In short: (§1)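 Albino rats, 150-200 g, six per group, held in a restrainer. A 3-4 cm marked segment of tail was immersed in water at 55 °C. Tail withdrawal time (s) was recorded before dosing and at 30, 60 and 90 min after oral dosing at 10 mg/kg in 1% gum acacia. Cut-off was 30 s. Controls received vehicle only. Pentazocin was the reference.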

Rattus norvegicus [2] = test: Antiinflammatory activity in albino rat assessed as reduction of carrageenan-induced paw volume at 10 mg/kg, po administered 30 mins before carrageenan challenge measured after 120 mins by plethysmograph (reference value: 0.367 +/- 0.033 ml)
In short: (§2)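 Rats, six per group, were dosed orally at 10 mg/kg. Controls received 0.1 mL of 1% gum acacia; diclofenac sodium was the standard. After 30 min, 0.1 mL of 1% carrageenan in normal saline was injected sub-plantar into the right hind paw. Paw volume was read by plethysmograph at 0 h and at 30-150 min. Oedema is expressed as change versus control at matching times (±SE).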

Rattus norvegicus [3] = test: Analgesic activity in albino rat assessed as latency in reaction time required for thermal stimulus-induced tail flicking at 10 mg/kg, po after 90 mins; in short: as §1
Rattus norvegicus [4] = test: Antiinflammatory activity in albino rat assessed as reduction of carrageenan-induced paw volume at 10 mg/kg, po administered 30 mins before carrageenan challenge measured after 60 mins by plethysmograph (reference value: 0.333 +/- 0.033 ml); in short: as §2
Rattus norvegicus [5] = test: Antiinflammatory activity in albino rat assessed as reduction of carrageenan-induced paw volume at 10 mg/kg, po administered 30 mins before carrageenan challenge measured after 150 mins by plethysmograph (reference value: 0.3667 +/- 0.033 ml); in short: as §2
Rattus norvegicus [6] = test: Antiinflammatory activity in albino rat assessed as reduction of carrageenan-induced paw volume at 10 mg/kg, po administered 30 mins before carrageenan challenge measured after 90 mins by plethysmograph (reference value: 0.3667 +/- 0.033 ml); in short: as §2
Rattus norvegicus [7] = test: Analgesic activity in albino rat assessed as latency in reaction time required for thermal stimulus-induced tail flicking at 10 mg/kg, po after 30 mins; in short: as §1
Rattus norvegicus [8] = test: Antiinflammatory activity in albino rat assessed as reduction of carrageenan-induced paw volume at 10 mg/kg, po administered 30 mins before carrageenan challenge measured after 30 mins by plethysmograph (reference value: 0.333 +/- 0.033 ml); in short: as §2

Structure (SMILES)	Time (Rattus norvegicus [1]) [s]	Activity (Rattus norvegicus [2]) [mL]	Time (Rattus norvegicus [3]) [s]	Activity (Rattus norvegicus [4]) [mL]	Activity (Rattus norvegicus [5]) [mL]	Activity (Rattus norvegicus [6]) [mL]	Time (Rattus norvegicus [7]) [s]	Activity (Rattus norvegicus [8]) [mL]
COc1ccc(C2=NN(C(C)=O)C(c3c(C)nn(-c4ccccc4)c3Cl)C2)cc1 (centres undefined)	3.7	0.0667	4.333	0	0.1	0.1	2.9	0
CC(=O)N1N=C(c2ccc(Cl)cc2)CC1c1c(C)nn(-c2ccccc2)c1Cl (centres undefined)	3.067	0.0667	4.2	0.0667	0.0667	0.033	2.5	0.033
CCC(=O)N1N=C(c2ccc([N+](=O)[O-])cc2)CC1c1c(C)nn(-c2ccccc2)c1Cl (centres undefined)	3.533	0	3.933	0.0667	0.033	0.033	3.1	0.0667
CCC(=O)N1N=C(c2ccc(C)cc2)CC1c1c(C)nn(-c2ccccc2)c1Cl (centres undefined)	3.733	0.3	4.6	0.133	0.3	0.133	2.9	0.0667
CCC(=O)N1N=C(c2ccccc2)CC1c1c(C)nn(-c2ccccc2)c1Cl (centres undefined)	2.7	0.367	3.633	0.333	0.3667	0.433	2.333	0.2667
O=C([O-])Cc1ccccc1Nc1c(Cl)cccc1Cl.[Na+] [DICLOFENAC SODIUM]	–	0.033	–	0.033	0.033	0.033	–	0.033
CC(=O)N1N=C(c2cccc([N+](=O)[O-])c2)CC1c1c(C)nn(-c2ccccc2)c1Cl (centres undefined)	4.733	0.0667	4.833	0.0667	0.133	0.033	3.7	0.0667
CC(=O)N1N=C(c2ccc(Br)cc2)CC1c1c(C)nn(-c2ccccc2)c1Cl (centres undefined)	4.733	0.1667	4.833	0.033	0.3	0.033	3.967	0.1
CCC(=O)N1N=C(c2ccc(OC)cc2)CC1c1c(C)nn(-c2ccccc2)c1Cl (centres undefined)	4.633	0.1667	4.4	0.1667	0.2	0.133	4.667	0.1667
CC(=O)N1N=C(c2ccc(C)cc2)CC1c1c(C)nn(-c2ccccc2)c1Cl (centres undefined)	4.567	0.033	5.467	0.1	0.0667	0.0667	3.3	0.0667
CCC(=O)N1N=C(c2ccc(Br)cc2)CC1c1c(C)nn(-c2ccccc2)c1Cl (centres undefined)	4.167	0.2667	4.5	0.133	0.2667	0.2	3.8	0.1667
CC(C)=CCN1CC[C@]2(C)c3cc(O)ccc3C[C@H]1[C@H]2C [(+)-PENTAZOCINE]	5.6	–	6.4	–	–	–	2.9	–
CCC(=O)N1N=C(c2cccc([N+](=O)[O-])c2)CC1c1c(C)nn(-c2ccccc2)c1Cl (centres undefined)	3.067	0.1	4.333	0.033	0.1	0.033	2.767	0.033
CC(=O)N1N=C(c2ccc([N+](=O)[O-])cc2)CC1c1c(C)nn(-c2ccccc2)c1Cl (centres undefined)	4.767	0.0667	5.267	0.0667	0.1667	0.06	3.467	0.1
